Source: ChEMBL document CHEMBL1158088, “Bioactive triterpene glycosides from the sea cucumber Holothuria fuscocinerea” (J Nat Prod, 2006)

Tests used:
Bel-7402 = test: Cytotoxicity against human Bel-7402 cells after 72 hrs by sulforhodamine B assay; assay type: functional, cell-based; conditions: Bel-7402, 72 h
How it was run: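 BEL-7402 human hepatoma cells treated 72 h; cell protein measured by sulforhodamine B assay. IC50 taken from dose–response curves as concentration causing 50% drop in absorption relative to control cells. Means ± SD of three independent experiments, triplicate wells per concentration. 10-Hydroxycamptothecine served as positive control.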

HL-60 = test: Cytotoxicity against human HL-60 cells after 72 hrs by MTT assay; assay type: functional, cell-based; conditions: HL-60, 72 h
How it was run: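 HL-60 human leukemia cells exposed to glycosides for 72 h; viability read by MTT colorimetric assay in 96-well microplates. Dose–response curves plotted; IC50 = concentration giving 50% reduction of absorption versus control cells. Three independent experiments, each concentration in triplicate wells; mean ± SD. 10-Hydroxycamptothecine as positive control.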

| Structure (SMILES) | IC50 (Bel-7402) | IC50 (HL-60) |
| --- | --- | --- |
| CO[C@@H]1[C@@H](O)[C@H](O[C@@H]2[C@@H](O)[C@H](O[C@H]3[C@H](O)[C@@H](O)[C@H](O[C@H]4[C@H](O[C@H]5CC[C@]6(C)C7=C[C@H](O)[C@@]89C(=O)O[C@@](C)(C(=O)CCC(C)(C)OC(C)=O)[C@H]8CC[C@@]9(C)[C@@H]7CC[C@H]6C5(C)C)OC[C@@H](OS(=O)(=O)O)[C@@H]4O)O[C@@H]3C)O[C@H](CO)[C@H]2O)O[C@H](CO)[C@H]1O [FUSCOCINEROSIDE A] | 5580 nM | 6210 nM |
| CO[C@@H]1[C@@H](O)[C@H](O[C@@H]2[C@@H](O)[C@H](O[C@H]3[C@H](O)[C@@H](O)[C@H](O[C@H]4[C@H](O[C@H]5CC[C@]6(C)C7=C[C@H](O)[C@@]89C(=O)O[C@@](C)(C(=O)CCC(C)C)[C@H]8CC[C@@]9(C)[C@@H]7CC[C@H]6C5(C)C)OC[C@@H](OS(=O)(=O)O)[C@@H]4O)O[C@@H]3C)O[C@H](CO)[C@H]2O)O[C@H](CO)[C@H]1O [FUSCOCINEROSIDE B] | 2640 nM | 3750 nM |
| CO[C@@H]1[C@@H](O)[C@H](O[C@@H]2[C@@H](O)[C@H](O[C@H]3[C@H](O)[C@@H](O)[C@H](O[C@H]4[C@H](O[C@H]5CC[C@]6(C)C7=C[C@H](O)[C@@]89C(=O)O[C@@](C)(C%10CCC(C)(C)O%10)[C@H]8CC[C@@]9(C)[C@@H]7CC[C@H]6C5(C)C)OC[C@@H](OS(=O)(=O)O)[C@@H]4O)O[C@@H]3C)O[C@H](CO)[C@H]2O)O[C@H](CO)[C@H]1O (some centres not stated) [FUSCOCINEROSIDE C] | 580 nM | 880 nM |
| CO[C@@H]1[C@@H](O)[C@H](O[C@@H]2[C@@H](O)[C@H](O[C@H]3[C@H](O)[C@@H](O)[C@H](O[C@H]4[C@H](O[C@H]5CC[C@]6(C)C7=C[C@H](O)[C@@]89C(=O)O[C@@](C)(C%10CCC(C)(C)O%10)[C@@]8(O)CC[C@@]9(C)[C@@H]7CC[C@H]6C5(C)C)OC[C@@H](OS(=O)(=O)O)[C@@H]4O)O[C@@H]3C)O[C@H](CO)[C@H]2O)O[C@H](CO)[C@H]1O (some centres not stated) [HOLOTHURIN A] | 760 nM | 4420 nM |
| CC[C@@]1(O)C(=O)OCc2c1cc1n(c2=O)Cc2cc3cc(O)ccc3nc2-1 [HYDROXYCAMPTOTHECIN] | 280 nM | 410 nM |
| CO[C@@H]1[C@@H](O)[C@H](O[C@@H]2[C@@H](O)[C@H](O[C@H]3[C@H](O)[C@@H](O)[C@H](O[C@H]4[C@H](O[C@H]5CC[C@]6(C)C7=C[C@H](O)[C@@]89C(=O)O[C@@](C)(CCCC(C)C)[C@H]8CC[C@@]9(C)[C@@H]7CC[C@H]6C5(C)C)OC[C@@H](OS(=O)(=O)O)[C@@H]4O)O[C@@H]3C)O[C@H](CO)[C@H]2O)O[C@H](CO)[C@H]1O [PERVICOSIDE C] | 660 nM | 4480 nM |
